According to ChEMBL document CHEMBL3758086, “Inhibitory effect of phenothiazine- and phenoxazine-derived chloroacetamides on Leishmania major growth and Trypanosoma brucei trypanothione reductase” (Eur J Med Chem, 2016):
One block for each compound: values may come before it. Activity calls are given as the source filed them. No cut-off for these calls is given here.

Experiments:
Leishmania major = experiment: Antileishmanial activity against promastigote stage of Leishmania major assessed as inhibition of parasite proliferation after 48 hrs by Alamar Blue assay; format: functional, organism-based
K562 = experiment: Cytotoxicity against human K562 cells assessed as cell growth inhibition after 48 hrs by Neubauer counting chamber analysis; format: cell-based; settings: K562, 48 h
[1] = target: Trypanothione reductase (Trypanosoma brucei brucei) (UniProt P39051); experiment: Reversible inhibition of recombinant Trypanosoma brucei trypanothione reductase
Sequence of Trypanothione reductase (Trypanosoma brucei brucei) (P39051 whole entry, looked up): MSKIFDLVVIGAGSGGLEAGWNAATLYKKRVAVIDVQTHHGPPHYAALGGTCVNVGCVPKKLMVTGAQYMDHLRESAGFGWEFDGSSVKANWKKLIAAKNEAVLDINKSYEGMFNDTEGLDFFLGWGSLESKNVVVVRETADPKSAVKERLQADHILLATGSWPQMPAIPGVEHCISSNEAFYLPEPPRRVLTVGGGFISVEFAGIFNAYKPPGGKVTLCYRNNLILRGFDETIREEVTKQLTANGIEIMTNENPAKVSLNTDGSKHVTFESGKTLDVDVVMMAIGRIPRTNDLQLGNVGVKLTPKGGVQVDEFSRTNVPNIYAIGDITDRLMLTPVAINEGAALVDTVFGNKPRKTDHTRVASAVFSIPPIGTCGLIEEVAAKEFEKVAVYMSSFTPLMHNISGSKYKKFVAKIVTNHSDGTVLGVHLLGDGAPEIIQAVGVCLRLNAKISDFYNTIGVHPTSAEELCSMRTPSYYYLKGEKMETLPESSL

[2] = target: T1, Tryparedoxin peroxidase (Trypanosoma brucei) (UniProt Q9GU47); experiment: Time dependent inhibition of Trypanosoma brucei tryparedoxin peroxidase preincubated for 10 mins in presence of NADPH, tryparedoxin, T(SH)2 followed by addition of hydrogen peroxide
T1 sequence (whole entry): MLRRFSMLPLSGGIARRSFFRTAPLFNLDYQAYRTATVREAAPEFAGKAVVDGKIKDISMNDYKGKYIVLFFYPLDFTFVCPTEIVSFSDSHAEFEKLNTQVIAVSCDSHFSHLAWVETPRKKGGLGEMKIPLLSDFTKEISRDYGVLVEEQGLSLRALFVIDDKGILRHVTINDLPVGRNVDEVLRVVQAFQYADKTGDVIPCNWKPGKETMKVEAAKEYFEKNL
Outline: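 Peroxidase cascade mixture of NADPH, T. brucei TR, tryparedoxin, peroxidase, T(SH)2 and inhibitor incubated 10 min, then reaction started with H2O2.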

[3] = target: Trypanothione reductase (Trypanosoma brucei brucei) (UniProt P39051); settings: 50 uM
[4] = target: Trypanothione reductase (Trypanosoma brucei brucei) (UniProt P39051); experiment: Inhibition of recombinant Trypanosoma brucei trypanothione reductase at 25 uM in presence of NADPH, trypanothione disulphide
Outline: (§1)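 T. brucei TR (1 µM) preincubated at 25 °C in 200 µL TR assay buffer with 400 µM NADPH and compound (25, 50 or 100 µM) or DMSO (5%). At 10, 30, 60, 120 and 180 min, a 5 µL aliquot went into a 1 mL standard assay with 100 µM NADPH, started with 100 µM trypanothione disulfide. Absorbance decrease at 340 nm followed at 25 °C.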

[5] = target: Trypanothione reductase (Trypanosoma brucei brucei) (UniProt P39051); experiment: Inhibition of recombinant Trypanosoma brucei trypanothione reductase at 100 uM in presence of NADPH, trypanothione disulphide; outline: as §1

inhibition [1]: inactive
SMILES: O=C(CBr)N1c2ccccc2Oc2ccc(Cl)cc21
IC50 (Leishmania major): > 100 µM
IC50 (K562): 6.15 µM

inhibition [1]: inactive
SMILES: O=C(CCCl)N1c2ccccc2Oc2ccc(Cl)cc21
IC50 (Leishmania major): 15.7 µM
IC50 (K562): 10.2 µM

inhibition [1]: inactive
SMILES: N#CCC(=O)N1c2ccccc2Oc2ccccc21
IC50 (Leishmania major): > 100 µM
IC50 (K562): 23 µM

inhibition [1]: inactive
SMILES: O=C(CCCCl)N1c2ccccc2Oc2ccc(Cl)cc21
IC50 (Leishmania major): > 100 µM
IC50 (K562): > 90 µM

inhibition [1]: inactive
TDI [2]: inactive
SMILES: O=C(CCl)N1c2ccccc2COc2ccc(Cl)cc21
IC50 (Leishmania major): 7.2 µM
IC50 (K562): 3.3 µM

inhibition [1]: inactive
SMILES: O=C(CCl)N1c2ccccc2CCc2ccccc21
IC50 (Leishmania major): 43.3 µM
IC50 (K562): 4.8 µM

inhibition [1]: inactive
TDI [2]: inactive
SMILES: O=C(CCl)N1c2ccccc2Sc2ccccc21
IC50 (Leishmania major): 9.3 µM
IC50 (K562): 5 µM

inhibition [1]: inactive
inhibition [3]: inactive
SMILES: O=C(CCl)N1c2ccccc2Oc2ccc(Cl)cc21
IC50 (Leishmania major): 7.6 µM
IC50 (K562): 3 µM

inhibition [1]: inactive
SMILES: O=C(C(Cl)Cl)N1c2ccccc2Oc2ccccc21
IC50 (Leishmania major): 82 µM
IC50 (K562): > 30 µM

inhibition [1]: inactive
SMILES: O=C(CCl)N1c2ccccc2C=Cc2ccccc21
IC50 (Leishmania major): 48.1 µM
IC50 (K562): 6.2 µM

inhibition [1]: inactive
SMILES: O=C(C(Cl)CCl)N1c2ccccc2Oc2ccccc21 (centres undefined)
IC50 (Leishmania major): 9.6 µM

inhibition [1]: inactive
SMILES: O=C(CCCl)N1c2ccccc2Oc2ccccc21
IC50 (Leishmania major): 39.1 µM
IC50 (K562): 15.2 µM

inhibition [1]: inactive
SMILES: O=C(CCl)N1c2ccccc2Oc2ccc(C(F)(F)F)cc21
IC50 (Leishmania major): 9.6 µM

inhibition [1]: inactive
SMILES: CC(Cl)C(=O)N1c2ccccc2Oc2ccccc21 (centres undefined)
IC50 (Leishmania major): > 100 µM
IC50 (K562): > 30 µM

inhibition [1]: inactive
inhibition [5]: inactive
SMILES: CC(=O)N1c2ccccc2Oc2ccc(Cl)cc21
IC50 (Leishmania major): > 100 µM
IC50 (K562): > 30 µM

The remaining lines, values behind:

SMILES: O=C(CCl)n1c2ccccc2c2ccccc21
IC50 (Leishmania major): > 100 µM
IC50 (K562): 6.44 µM
inhibition [1]: inactive

SMILES: O=C(CCl)N1c2cc(Cl)ccc2Oc2ccc(Cl)cc21
IC50 (Leishmania major): 9.5 µM
IC50 (K562): 2.03 µM
inhibition [1]: inactive

SMILES: O=C(CCl)Nc1cc(Cl)ccc1Oc1ccccc1
IC50 (Leishmania major): 42.6 µM
inhibition [1]: inactive

SMILES: CCCCCCCCCCCCCCCCOP(=O)([O-])OCC[N+](C)(C)C [MILTEFOSINE]
IC50 (Leishmania major): 36 µM

SMILES: O=C(CCl)N1c2ccccc2Sc2ccc(Cl)cc21
IC50 (Leishmania major): 10.4 µM
IC50 (K562): 3.2 µM
inhibition [1]: inactive

SMILES: C[C@@H]1[C@H](O)[C@@H](C)/C=C/C=C/C=C/C=C/C=C/C=C/C=C/[C@H](O[C@@H]2O[C@H](C)[C@@H](O)[C@H](N)[C@@H]2O)C[C@@H]2O[C@](O)(C[C@@H](O)C[C@@H](O)[C@H](O)CC[C@@H](O)C[C@@H](O)CC(=O)O[C@H]1C)C[C@H](O)[C@H]2C(=O)O [AMPHOTERICIN B]
IC50 (Leishmania major): 0.33 µM

SMILES: Clc1ccc2c(c1)Nc1ccccc1O2
IC50 (Leishmania major): 69.2 µM
inhibition [1]: inactive
inhibition [4]: inactive

SMILES: NC[C@@H]1O[C@H](O[C@H]2[C@@H](O)[C@H](O[C@@H]3[C@@H](O)[C@H](N)C[C@H](N)[C@H]3O[C@H]3O[C@H](CO)[C@@H](O)[C@H](O)[C@H]3N)O[C@@H]2CO)[C@H](N)[C@@H](O)[C@@H]1O [PAROMOMYCIN]
IC50 (Leishmania major): > 100 µM

SMILES: ClCCN1c2ccccc2Oc2ccc(Cl)cc21
IC50 (Leishmania major): > 100 µM
inhibition [1]: inactive

SMILES: O=C(CCl)N(c1ccccc1)c1cccc(Cl)c1
IC50 (Leishmania major): 40.3 µM
inhibition [1]: inactive

SMILES: N=C(N)c1ccc(OCCCCCOc2ccc(C(=N)N)cc2)cc1
IC50 (Leishmania major): 84 µM
